# Measurements reported in PubChem BioAssay.
# Calls of active or inactive are those of the source.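 Rule for the calls, unless noted: active = viability at or below 30% in both replicate assays; inconclusive = viability at or below 30% in just one of the two assays; inactive = the rest.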 Peptide text beside a SMILES is read from it. * marks the point of attachment. Boc = CC(C)(C)OC(=O)*
# Experiments:
# [1] = reducers of endogenous Her2 protein level, primary screen, SKBR3 breast tumor cells, AlphaScreen, ATP viability (AID 461;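 active = Her2 level under about 52% in both replicate screens, with viability over 70% of control, limit read from the data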;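 for Her2 level: lower value means less Her2 protein in the cells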;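 for viability: percent of carrier control wells set as 100% viability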); conditions: 18-24 h, measured here: SKBR3 viability, ATP luminescence, at 10 µM
# [2] = target: Receptor tyrosine-protein kinase erbB-2 (Homo sapiens) (UniProt P04626); assay: as above; conditions: 18-24 h, at 10 µM, stronger effect = lower value
# Sequence of Receptor tyrosine-protein kinase erbB-2 (Homo sapiens) (P04626 whole entry, looked up): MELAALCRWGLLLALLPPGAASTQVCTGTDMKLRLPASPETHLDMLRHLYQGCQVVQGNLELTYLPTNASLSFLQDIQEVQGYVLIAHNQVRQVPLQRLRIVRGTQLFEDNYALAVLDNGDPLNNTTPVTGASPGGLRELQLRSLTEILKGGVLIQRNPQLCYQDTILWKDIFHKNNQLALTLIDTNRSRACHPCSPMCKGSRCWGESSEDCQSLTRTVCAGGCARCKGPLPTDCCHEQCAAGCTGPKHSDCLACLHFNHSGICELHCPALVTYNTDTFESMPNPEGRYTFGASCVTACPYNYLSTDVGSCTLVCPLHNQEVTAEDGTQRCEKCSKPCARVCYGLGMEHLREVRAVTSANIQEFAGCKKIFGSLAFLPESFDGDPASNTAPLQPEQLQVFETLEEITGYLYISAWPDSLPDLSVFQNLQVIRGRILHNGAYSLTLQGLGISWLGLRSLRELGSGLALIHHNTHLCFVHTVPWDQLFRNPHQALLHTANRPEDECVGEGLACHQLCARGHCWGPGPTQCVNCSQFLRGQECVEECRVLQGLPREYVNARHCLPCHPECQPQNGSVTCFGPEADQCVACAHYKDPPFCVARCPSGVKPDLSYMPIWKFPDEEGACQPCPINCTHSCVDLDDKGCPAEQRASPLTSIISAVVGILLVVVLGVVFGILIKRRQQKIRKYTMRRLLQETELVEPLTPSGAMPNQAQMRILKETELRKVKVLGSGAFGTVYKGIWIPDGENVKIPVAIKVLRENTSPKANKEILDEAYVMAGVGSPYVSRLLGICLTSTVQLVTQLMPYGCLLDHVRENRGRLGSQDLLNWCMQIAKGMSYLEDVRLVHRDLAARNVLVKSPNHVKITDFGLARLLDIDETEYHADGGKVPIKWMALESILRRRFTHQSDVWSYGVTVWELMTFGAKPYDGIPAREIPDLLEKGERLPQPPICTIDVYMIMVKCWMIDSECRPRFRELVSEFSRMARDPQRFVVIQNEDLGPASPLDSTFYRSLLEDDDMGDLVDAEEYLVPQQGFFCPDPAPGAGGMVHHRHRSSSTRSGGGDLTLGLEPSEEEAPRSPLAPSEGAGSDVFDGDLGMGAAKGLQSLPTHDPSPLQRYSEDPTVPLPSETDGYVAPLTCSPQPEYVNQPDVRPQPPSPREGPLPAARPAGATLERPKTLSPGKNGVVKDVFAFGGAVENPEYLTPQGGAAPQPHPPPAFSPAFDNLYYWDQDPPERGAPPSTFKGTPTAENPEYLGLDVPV
# [3] = SK-BR-3 cell growth inhibitors, pilot screen, 24 h, human (AID 572;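 active = viability at or below 10% of carrier control in both of two separate runs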;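 note: compound exposure lasted between 18 and 24 h rather than exactly 24 h; 100% = carrier-treated control wells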); conditions: SK-BR-3 viability, CellTiter-Glo luminescence, at 10 µM, stronger effect = lower value
# [4] = HUVEC growth inhibition – cell-based, human, primary screen (AID 575); conditions: HUVEC proliferation, CellTiter-Glo luminescence, 72 h; at 10 µM; stronger effect = lower value;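 note: 100% = median of untreated cell wells with 0.1% DMSO on each plate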
# Method in brief: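 Test system: primary human umbilical vein endothelial cells. Quantity: 1250 cells/well. Compound: single 10 µM dose, 0.1% DMSO, from 5x medium stock. Timing: 72 h treatment at 37 °C. Detection: ATP-based CellTiter-Glo luminescent read. Benchmarks: vehicle and MePR control wells. Format: 384-well plates coated with collagen.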
# [5] = growth inhibitors of H69AR lung tumor, primary screen, human, duplicate replicates (AID 580;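 active = viability at or under a set limit in both replicates, limit being median viability minus 3 SD, cut at about 48% in these data, passing the limit was not always enough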;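 note: 100% = mean luminescence of untreated wells and 0% = no signal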); conditions: H69AR lung tumor cells viability, ATP luminescence, 72 h; at 10 µM; stronger effect = lower value
# [6] = reversal of MRP1-mediated doxorubicin resistance, pilot screen, H69AR cells, doxorubicin co-treatment (AID 601;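 active = viability loss from added drug above about 55%, and viability with drug at most 40%, in both replicates, limit read from the data, passing the limit was not always enough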); conditions: CellTiter-Glo, 72 h, at 10 µM; for differential viability (reversal): stronger effect = higher value
# [7] = 384-well plate pilot, post-Golgi transport modulator project, inhibition of yeast transport mutant growth (AID 636; in the data active = inhibition above about 31%); conditions: absorbance 615 nm, about 18 h, stronger effect = higher value
# [8] = growth suppression of yeast trafficking mutant, preliminary HTS, modulators of trafficking downstream of Golgi apparatus project, 1536-format plate, OD 615 nm (AID 637; in the data active = inhibition above about 30%); conditions: yeast transport mutant growth, absorbance 615 nm, 18 h; stronger effect = higher value
# [9] = H69AR cells + 2 uM doxorubicin, measured here: viability with 2 uM doxorubicin, stronger effect = lower value
# [10] = H69AR cells, compound alone cytotoxicity
Compound,viability [1] [%],Her2 level [2],viability [3],viability [4],viability [5],differential viability (reversal) ([6]; H69AR cells + 2 uM doxorubicin),"viability [6, 9] [%]","viability [6, 10] [%]",inhibition [7],inhibition [8]
CCOc1ccc(NC(=O)CSc2nnc(Cc3cccn3C)n2-c2ccc(OC)cc2)cc1,82,81% (inactive),82% (inactive),79.5% (inactive),90.6% (inactive),-5.27% (inactive),95.9,90.6,-1.49% (inactive),-8.03% (inactive)
CC(=O)Nc1nc(-c2ccc(Cl)cc2)nc(C)c1C(C)=O,96.5,89.5% (inactive),96.5% (inactive),89% (inactive),104% (inactive),9.83% (inactive),94.6,104,-3.65% (inactive),-2.83% (inactive)
CCOC(=O)c1ccccc1NC(=O)c1ccc(NS(C)(=O)=O)cc1,93.5,83.5% (inactive),93.5% (inactive),97% (inactive),80.7% (inactive),-1.98% (inactive),82.7,80.7,-4.53% (inactive),-3.81% (inactive)
Cc1ccc(NC2=NC3(CCCCC3)N=C(N)N2)c(C)c1,114,96% (inactive),114% (inactive),87.9% (inactive),102% (inactive),18.6% (inactive),83.9,102,2.16% (inactive),-5.87% (inactive)
COc1cc(C)nc(OCCNC(=O)COc2ccc(Cl)cc2C)n1,96.5,100% (inactive),96.5% (inactive),95.2% (inactive),107% (inactive),8.69% (inactive),98,107,-0.93% (inactive),1.64% (inactive)
Cc1ccc(Cc2c(C)nc3c(C(=O)O)cnn3c2C)cc1,93.5,114% (inactive),93.5% (inactive),85.5% (inactive),91.9% (inactive),-10.4% (inactive),102,91.9,-4.34% (inactive),-5.17% (inactive)
CC(NC(=O)c1ccccc1NC(=O)c1ccco1)C(=O)O (stereo not given),106,68% (inactive),106% (inactive),89% (inactive),86.7% (inactive),2.01% (inactive),84.7,86.7,-2.63% (inactive),2.1% (inactive)
O=C(Nc1ccc2c(c1)OCO2)c1cncc(Br)c1,108,77% (inactive),108% (inactive),82% (inactive),92.6% (inactive),2.14% (inactive),90.5,92.6,-4.27% (inactive),5.25% (inactive)
Cc1cnc(NC(=O)CSc2nc3ccccc3c(=O)[nH]2)s1,89.5,93.5% (inactive),89.5% (inactive),76.5% (inactive),93.3% (inactive),10.8% (inactive),82.5,93.3,-3.07% (inactive),-6.19% (inactive)
COC(=O)c1[nH]c2ccccc2c1NC(=O)CN1CCC(C(N)=O)(N2CCCCC2)CC1,96,97.5% (inactive),96% (inactive),101% (inactive),93.2% (inactive),5.43% (inactive),87.8,93.2,1.58% (inactive),0.49% (inactive)
Cn1c2c(c(=O)n(C)c1=O)CN(CCCN1CCOCC1)CN2,100,86.5% (inactive),100% (inactive),106% (inactive),108% (inactive),7.39% (inactive),101,108,-5.26% (inactive),-5.27% (inactive)
COC(=O)C1CCN(C(=O)NC(C)(C)C)CC1,110,83% (inactive),110% (inactive),104% (inactive),105% (inactive),17.2% (inactive),87.3,105,-5.27% (inactive),8.73% (inactive)
Cc1ccc(N(CC(=O)NCC2CCCO2)S(C)(=O)=O)cc1Cl (stereo not given),106,82.5% (inactive),106% (inactive),99.1% (inactive),89.2% (inactive),-3.35% (inactive),92.6,89.2,1.41% (inactive),-3% (inactive)
COc1ccc(-c2cc(C(F)(F)F)n3nc(C(=O)N4CCOCC4)nc3n2)cc1,88,116% (inactive),88% (inactive),101% (inactive),94.1% (inactive),4.48% (inactive),89.6,94.1,-0.64% (inactive),-4.17% (inactive)
O=S(=O)(c1ccc(-c2csc(-c3cccnc3)n2)cc1)N1CCCCC1,106,102% (inactive),106% (inactive),81.1% (inactive),84.2% (inactive),1.22% (inactive),83,84.2,0% (inactive),-1.75% (inactive)
CCc1ccc(C=NC23CN4CN(CN(C4)C2)C3)s1,108,114% (inactive),108% (inactive),95.2% (inactive),105% (inactive),9.64% (inactive),95.2,105,1.17% (inactive),-3.61% (inactive)
Fc1ccccc1-c1nc(NCCCN2CCOCC2)c2ccccc2n1,94,107% (inactive),94% (inactive),85.6% (inactive),72.2% (inactive),-7.69% (inactive),79.9,72.2,-0.68% (inactive),9.21% (inactive)
O=C(OCc1nnc(-c2ccccc2)o1)c1ccc2ccccc2n1,106,116% (inactive),106% (inactive),100% (inactive),89.4% (inactive),-0.715% (inactive),90.1,89.4,3.15% (inactive),23.2% (inactive)
COc1ccc(C(=O)N2CCN(C3CCC(c4ccccc4)CC3)CC2)cc1OC (stereo not given),108,93% (inactive),108% (inactive),95.2% (inactive),83% (inactive),-2.52% (inactive),85.6,83,-4.16% (inactive),-3.67% (inactive)
CCCCn1cnc2c(cnn2-c2ccc(Cl)cc2)c1=O,94.5,87% (inactive),94.5% (inactive),99.4% (inactive),86.1% (inactive),-1.77% (inactive),87.9,86.1,-3.55% (inactive),2.91% (inactive)
Cc1cnn(Cc2ccccc2)c1N,115,73.5% (inactive),115% (inactive),84.3% (inactive),88.7% (inactive),11.2% (inactive),77.6,88.7,-6.08% (inactive),4.76% (inactive)
CCNc1nc(OC)nc(Oc2ccc(=O)n(-c3ccccc3)n2)n1,96,86.5% (inactive),96% (inactive),106% (inactive),96.4% (inactive),10.6% (inactive),85.8,96.4,-8.51% (inactive),2% (inactive)
C=CCn1c(-c2ccccc2)c[nH]c1=S,91,92.5% (inactive),91% (inactive),114% (inactive),99.9% (inactive),22.4% (inactive),77.5,99.9,-5.84% (inactive),0.16% (inactive)
CC(C)(C)OC(=O)N1CC(O)CC1C(=O)OCC(=O)c1ccc(Cl)cc1 (stereo not given),95,91% (inactive),95% (inactive),109% (inactive),84% (inactive),-6.24% (inactive),90.3,84,-5.68% (inactive),11.5% (inactive)
CC(NC(=O)OC(C)(C)C)C(=O)N1CCCC1C(=O)NC(Cc1ccccc1)C(N)=O (stereo not drawn) (Boc-Ala-Pro-Phe-NH2; configuration not given here),105,94% (inactive),105% (inactive),95.6% (inactive),101% (inactive),4.26% (inactive),97.1,101,-1.73% (inactive),4.68% (inactive)
O=C(NCCCN1CCCC1=O)c1cncc(Br)c1,97,83.5% (inactive),97% (inactive),98.5% (inactive),103% (inactive),10.1% (inactive),93,103,-6.67% (inactive),6.56% (inactive)
CCCCC(=O)Nc1nn(CCC)c2nc3ccccc3cc12,94,92% (inactive),94% (inactive),92.5% (inactive),96.1% (inactive),-5.81% (inactive),102,96.1,-1.97% (inactive),6.23% (inactive)
